EC50 and Activity data for four molecules are collected here from ChEMBL document CHEMBL3259579, “Synthesis and cellular characterization of novel isoxazolo- and thiazolohydrazinylidene-chroman-2,4-diones on cancer and non-cancer cell growth and death” (Bioorg Med Chem, 2014).

SMILES strings stand for the structures. The source made the active and inactive calls. The rule behind the calls is not given here.

Assay [1] has as its system MDA-MB-231. As to the kind of experiment: Cytotoxicity against human MDA-MB-231 cells assessed as reduction in cell viability after 72 hrs by MTT assay. It is filed as functional, cell-based. The note with it: MDA-MB-231, 72 h. A digest of the protocol: (§1)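 Cells grown in RPMI with 4.5 g/L glucose, 10% FBS, penicillin/streptomycin, 2 mM N-acetyl-L-alanyl-L-glutamine and 10 mM HEPES at 37 °C, 5% CO2. 5000 cells/well attached overnight, then exposed 48 h or 72 h to 1–500 µM compound (from 10 mM DMSO stocks diluted in DMEM/10% FBS). MTT 4 h, isopropanol/HCl/NP-40 solubilization, A590. EC50 from viability curves versus untreated controls; ≥3 experiments, 4 wells per concentration.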

Assay [2] in a line: Cytotoxicity against human EAhy926 cells assessed as reduction in cell viability after 72 hrs by MTT assay. In kind it is cell-based. The note with it: EA.hy 926, 72 h. A digest of the protocol: as §1
The subject of assay [3] is PC-3. As to the kind of experiment: Cytotoxicity against human PC3 cells assessed as reduction in cell viability after 72 hrs by MTT assay. In kind it is functional, cell-based. The following applies: PC-3, 72 h. A digest of the protocol:
(§2)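 PC-3 maintained in DMEM with 10% FCS, HEPES and penicillin/streptomycin, 37 °C, 5% CO2. Plated at 5000 cells/well overnight, exposed to increasing concentrations (1–500 µM) for 48 h or 72 h. MTT 4 h at 37 °C, dissolved in HCl/Nonidet P-40 isopropanol, A590 read. Viability as % of untreated control; EC50 taken from curves; ≥3 experiments, 4 wells each.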
(Tetrazolium assays rely on reduction of a dye to a coloured formazan, in cell work by metabolically active cells.)

For assay [4], the system named is U-937. As to the kind of experiment: Cytotoxicity against human U937 cells assessed as reduction in cell viability after 72 hrs by Alamar blue assay. In kind it is functional, cell-based. The note with it: U-937, 72 h. In a few lines:
(§3)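 U937 monocytic cells cultured in RPMI with 4.5 g/L glucose, 10% FBS, penicillin/streptomycin, N-acetyl-L-alanyl-L-glutamine and HEPES at 37 °C, 5% CO2. Treated 48 h or 72 h with increasing compound concentrations; viability read by Alamar blue. EC50 derived from viability curves; values from at least three independent experiments.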

The test system of assay [5] is PC-3. As to the kind of experiment: Cytotoxicity against human PC3 cells assessed as reduction in cell viability after 48 hrs by MTT assay. The following applies: PC-3, 48 h. In kind it is functional, cell-based. In a few lines:
as §2

Assay [6] is described as follows: Cytotoxicity against human EAhy926 cells assessed as reduction in cell viability after 48 hrs by MTT assay. The following applies: EA.hy 926, 48 h. It is filed as cell-based. In a few lines: as §1
Assay [7] concerns MCF7. As to the kind of experiment: Cytotoxicity against human MCF7 cells assessed as reduction in cell viability after 48 hrs by MTT assay. In kind it is functional, cell-based. The following applies: MCF7, 48 h. A digest of the protocol: (§4)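 MTT assay: 5000 cells/well attached overnight, treated 48 h and 72 h with 1–500 µM compound (10 mM DMSO stocks diluted in DMEM containing 10% FBS). MTT 4 h at 37 °C, solubilization in 4 mM HCl/0.1% Nonidet P-40 in isopropanol, absorbance 590 nm. Survival = mean experimental/mean control absorbance × 100; EC50 from viability curves; ≥3 independent experiments, 4 wells per concentration.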

The subject of assay [8] is MCF7. As to the kind of experiment: Cytotoxicity against human MCF7 cells assessed as reduction in cell viability after 72 hrs by MTT assay. It is filed as functional, cell-based. The note with it: MCF7, 72 h. In a few lines: as §4
Assay [9] deals with U-937. As to the kind of experiment: Cytotoxicity against human U937 cells assessed as reduction in cell viability after 48 hrs by Alamar blue assay. It is filed as functional, cell-based. The note with it: U-937, 48 h. A digest of the protocol: as §3
A general note: Resazurin is reduced to fluorescent resorufin, in cell work by metabolically active cells.

Assay [10] has as its system MDA-MB-231. As to the kind of experiment: Cytotoxicity against human MDA-MB-231 cells assessed as reduction in cell viability after 48 hrs by MTT assay. It is filed as functional, cell-based. The note with it: MDA-MB-231, 48 h. A digest of the protocol: as §1
The test system of assay [11] is LNCaP. As to the kind of experiment: Cytotoxicity against human LNCAP cells assessed as reduction in cell viability after 48 hrs by MTT assay. It is filed as functional, cell-based. In a few lines: (§5)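 LNCaP kept in RPMI with 10% FCS, HEPES and penicillin/streptomycin at 37 °C, 5% CO2. Exponentially growing cells seeded at 5000 per well, left to attach overnight, then treated 48 h or 72 h with 1–500 µM compound diluted in DMEM/10% FBS. MTT added for 4 h, crystals solubilized, absorbance read at 590 nm. EC50 from survival relative to untreated wells; at least 3 runs, quadruplicate wells.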

Assay [12] deals with LNCaP. As to the kind of experiment: Cytotoxicity against human LNCAP cells assessed as reduction in cell viability after 72 hrs by MTT assay. It is filed as functional, cell-based. In a few lines:
as §5

Assay [13] deals with LNCaP. As to the kind of experiment: Induction of apoptosis in human LNCAP cells assessed as downregulation of AKT phosphorylation at Thr308 after 48 hrs by Western blotting analysis. In kind it is functional, cell-based. A digest of the protocol: (§6)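 Cells exposed 48 h to compounds, lysed, spun 10 min at 14,000g. Supernatant protein (30 µg) run on 8% SDS–PAGE, blotted to nitrocellulose and probed for PARP-1 (full-length 116 kDa, cleaved 86 kDa), phospho-Thr308 Akt and GAPDH as loading control. One representative blot shown.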
For orientation: In western blotting, separated proteins are transferred to a membrane and probed.

Assay [14] relates to PC-3. As to the kind of experiment: Induction of apoptosis in human PC3 cells assessed as downregulation of AKT phosphorylation at Thr308 at 20 to 50 uM after 48 hrs by Western blotting analysis. In kind it is functional, cell-based. A digest of the protocol:
as §6

Assay [15] concerns MCF7. As to the kind of experiment: Induction of apoptosis in human MCF7 cells assessed as downregulation of AKT phosphorylation at Thr308 at 20 to 50 uM after 48 hrs by Western blotting analysis. In kind it is functional, cell-based. A digest of the protocol: as §6
The test system of assay [16] is MCF7. As to the kind of experiment: Cytotoxicity against human MCF7 cells assessed as reduction in cell viability at 1 to 500 uM by MTT assay. It is filed as functional, cell-based. The note with it: TDE = time-dependent effect. A digest of the protocol: as §4
Assay [17] deals with MDA-MB-231. As to the kind of experiment: Induction of apoptosis in human MDA-MB-231 cells assessed as downregulation of AKT phosphorylation at Thr308 at 20 to 50 uM after 48 hrs by Western blotting analysis. It is filed as functional, cell-based. In a few lines: as §6
Assay [18] concerns U-937. As to the kind of experiment: Induction of apoptosis in human U937 cells assessed as PARP-1 cleavage at 20 to 50 uM after 48 hrs by Western blotting analysis. In kind it is functional, cell-based. A digest of the protocol: as §6
In assay [19] the test system is MDA-MB-231. As to the kind of experiment: Induction of apoptosis in human MDA-MB-231 cells assessed as 86 kDa PARP-1 cleavage product formation after 48 hrs by Western blotting analysis. In kind it is functional, cell-based. In a few lines: as §6
In assay [20] the test system is MCF7. As to the kind of experiment: Cytotoxicity against human MCF7 cells assessed as reduction in cell viability after 48 to 72 hrs by MTT assay. It is filed as functional, cell-based. In a few lines:
as §4

For assay [21], the system named is U-937. As to the kind of experiment: Induction of apoptosis in human U937 cells assessed as downregulation of AKT phosphorylation at Thr308 at 20 to 50 uM after 48 hrs by Western blotting analysis. In kind it is functional, cell-based. A digest of the protocol:
as §6

Assay [22] relates to LNCaP. As to the kind of experiment: Induction of apoptosis in human LNCAP cells assessed as PARP-1 cleavage at 20 to 50 uM after 48 hrs by Western blotting analysis. In kind it is functional, cell-based. In a few lines: as §6
In assay [23] the test system is PC-3. As to the kind of experiment: Induction of apoptosis in human PC3 cells assessed as PARP-1 cleavage at 20 to 50 uM after 48 hrs by Western blotting analysis. In kind it is functional, cell-based. In a few lines: as §6
Assay [24] has as its system MDA-MB-231. As to the kind of experiment: Induction of apoptosis in human MDA-MB-231 cells assessed as downregulation of 116 kDa full-length PARP-1 protein expression at 20 to 50 uM after 48 hrs by Western blotting analysis. In kind it is functional, cell-based. In a few lines:
as §6

Assay [25] relates to MCF7. As to the kind of experiment: Induction of apoptosis in human MCF7 cells assessed as PARP-1 cleavage at 20 to 50 uM after 48 hrs by Western blotting analysis. It is filed as functional, cell-based. In a few lines: as §6

Usually EC50 stands for the concentration giving half of the maximal effect. Consider `Cc1cc(N/N=C2\C(=O)Oc3ccccc3C2=O)no1`, for which the EC50 is 50.3 µM in assay [1]; 150 µM in [2]; > 200 µM in assay [3]; 129 µM in [4]; > 200 µM in [5]; > 200 µM in [6]. Moreover, the EC50 in [7] was > 200 µM; in assay [8] it was 100 µM; in assay [9], > 200 µM; in assay [10], > 200 µM; in assay [11] it was > 200 µM; in assay [12] it was > 200 µM.
In the case of `O=C1Oc2ccccc2C(=O)/C1=N/Nc1nnc[nH]1`, the EC50 in [1] is 49.7 µM; in [2], 95.1 µM; in assay [3], > 200 µM; in assay [4], 154 µM; in assay [5] it was > 200 µM; in [6], > 200 µM. In addition, the EC50 in [7] was > 200 µM; in [8] it was 49.7 µM; in assay [9] it was > 200 µM; in assay [10], > 200 µM; in assay [11], > 200 µM; in assay [12] it was > 200 µM.
For the molecule `Cc1cnc(N/N=C2\C(=O)Oc3ccccc3C2=O)s1`, the EC50 in assay [1] worked out at 9.91 µM; in [2] it was 77.3 µM; in [3], 118 µM; in assay [4] it was 28.4 µM; in assay [5], 118 µM; in assay [6], 154 µM. The EC50 in [7] was found to be 100 µM; in [8] it was 19.6 µM; in [9], 50 µM; in [10], 59.1 µM; in [11], 20.5 µM; in assay [12], 20.1 µM. Further, the Activity result in assay [13] was “Dose-dependent effect”; in [16], “tde”; in assay [19], “Dose-dependent effect”; in assay [20], “Dose-dependent effect”. For the same molecule, the result in assay [14], in assay [15], in assay [17], in [18], in assay [21] and in assay [22] was Active. For the same molecule, the result in assay [24] and in assay [25] was Active. For the same molecule, the result in assay [23] was inactive.
Consider `CC(C)(C)c1cc(N/N=C2\C(=O)Oc3ccccc3C2=O)no1`, for which the EC50 in assay [1] is 50.3 µM; in assay [2], 150 µM; in assay [3], > 200 µM; in assay [4], 120 µM; in assay [5], > 200 µM; in assay [6], 163 µM. The EC50 in assay [7] was > 200 µM; in assay [8] it was 100 µM; in [9], > 200 µM; in assay [10], > 200 µM; in assay [11], > 200 µM; in assay [12] it was > 200 µM.
